Calls of active or inactive are those of the source. The rule behind the calls is not given here.
How the values were obtained:
HCT-116 [1] = assay: Induction of cell cycle arrest in human HCT-116 cells assessed as G0/G1 phase at 1 uM incubated for 24 hrs by flow cytometry analysis (Rvb=35.7%); assay type: functional
[2] = biological target: Dual specificity protein kinase CLK1 (Homo sapiens) (UniProt P49759); assay: Inhibition of CLK (unknown origin) in human HCT-116 cells assessed as induction in alternative splicing effect in RBM25-PSEN1 level incubated for 6 hrs by RT-PCR analysis; assay type: cell-based; conditions: dose 0.2-5 µM
Sequence of Dual specificity protein kinase CLK1 (Homo sapiens) (P49759 whole entry, looked up, canonical isoform): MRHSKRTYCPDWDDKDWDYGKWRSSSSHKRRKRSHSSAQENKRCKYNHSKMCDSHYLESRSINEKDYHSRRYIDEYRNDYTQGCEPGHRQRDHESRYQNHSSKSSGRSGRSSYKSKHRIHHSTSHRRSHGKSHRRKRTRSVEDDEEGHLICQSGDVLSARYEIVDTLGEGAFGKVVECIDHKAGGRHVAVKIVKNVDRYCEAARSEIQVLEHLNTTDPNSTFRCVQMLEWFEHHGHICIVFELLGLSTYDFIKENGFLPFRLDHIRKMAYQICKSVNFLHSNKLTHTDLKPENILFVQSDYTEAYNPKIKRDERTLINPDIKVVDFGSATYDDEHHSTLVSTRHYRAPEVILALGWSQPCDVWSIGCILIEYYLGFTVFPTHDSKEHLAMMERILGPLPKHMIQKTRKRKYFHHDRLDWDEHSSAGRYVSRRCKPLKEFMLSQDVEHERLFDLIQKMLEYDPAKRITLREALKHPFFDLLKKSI
Method in brief: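 Cells exposed to graded T3 concentrations for 6 h (chosen to avoid cytotoxicity), with a DMSO vehicle control. Total RNA was reverse-transcribed with oligo-dT primers. Targeted splice or conjoined-gene products were quantified by real-time qPCR or by targeted next-generation sequencing. Conjoined-gene isoform expression was normalized to a sequenced housekeeping gene.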

[3] = biological target: Tyrosine-protein kinase JAK2 (Homo sapiens) (UniProt O60674); assay: Inhibition of JAK2 (unknown origin) at 100 nM in the presence of ATP by Kinome scan method relative to control
[4] = biological target: Dual specificity protein kinase CLK1 (Homo sapiens) (UniProt P49759); assay: Inhibition of CLK1 (unknown origin) in human HCT-116 cells assessed as increase in CLK1 protein level at 0.5 to 0.1 uM incubated for 6 hrs by immunoblot analysis; assay type: cell-based; conditions: dose 0.5-0.1 µM
Method in brief: (§1)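 HCT116 cells were treated for 3 or 6 h and lysed in SDS sample buffer (Tris-HCl pH 6.8), then boiled for 5 min. Lysates were run on 5–15% or 4–12% gradient gels and transferred to nitrocellulose or PVDF. Blots were blocked in milk or BSA/TBS-T and probed overnight at 4 °C with anti-phospho-SR (1H4, 1/1000), anti-SR, anti-CLK1 or anti-CLK3 antibodies, with GAPDH as loading control.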

HCT-116 [5] = assay: Induction of apoptosis in human HCT-116 cells assessed as necrosis cells at 1 uM incubated for > 6 hrs by annexin V/PI staining based analysis (Rvb=0.55%); assay type: functional
[6] = biological target: Cyclin-dependent kinase 1/cyclin B1 (Homo sapiens) (UniProt P06493+P14635); assay: Inhibition of CDK1/cyclin B (unknown origin) at 1000 nM in the presence of ATP by Kinome scan method relative to control; assay type: protein-complex assay
Sequence of Cyclin-dependent kinase 1/cyclin B1 (Homo sapiens) (P06493 whole entry, looked up): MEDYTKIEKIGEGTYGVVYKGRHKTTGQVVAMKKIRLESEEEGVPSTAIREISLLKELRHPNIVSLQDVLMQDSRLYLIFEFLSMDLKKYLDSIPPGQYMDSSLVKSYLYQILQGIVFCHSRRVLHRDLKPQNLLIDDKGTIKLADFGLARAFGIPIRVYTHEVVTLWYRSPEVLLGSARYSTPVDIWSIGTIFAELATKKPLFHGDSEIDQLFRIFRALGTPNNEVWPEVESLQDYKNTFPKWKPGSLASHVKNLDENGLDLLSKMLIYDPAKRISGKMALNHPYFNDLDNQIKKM
Sequence of Cyclin-dependent kinase 1/cyclin B1 (Homo sapiens) (P14635 whole entry, looked up): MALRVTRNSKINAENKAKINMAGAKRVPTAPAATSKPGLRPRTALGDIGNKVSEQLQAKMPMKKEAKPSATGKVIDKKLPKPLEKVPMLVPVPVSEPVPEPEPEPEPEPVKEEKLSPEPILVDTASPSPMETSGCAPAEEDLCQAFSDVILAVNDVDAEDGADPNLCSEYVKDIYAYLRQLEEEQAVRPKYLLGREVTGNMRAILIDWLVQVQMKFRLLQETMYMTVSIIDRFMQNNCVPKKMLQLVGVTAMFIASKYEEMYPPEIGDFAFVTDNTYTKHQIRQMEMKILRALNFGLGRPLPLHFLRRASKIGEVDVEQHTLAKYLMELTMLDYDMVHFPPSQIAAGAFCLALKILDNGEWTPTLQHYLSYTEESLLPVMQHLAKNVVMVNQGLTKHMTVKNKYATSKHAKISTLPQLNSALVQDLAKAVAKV

HCT-116 [7] = assay: Induction of cell cycle arrest in human HCT-116 cells assessed as G0/G1 phase at 5 uM incubated for 6 hrs by flow cytometry analysis (Rvb=35.0%); assay type: functional
HCT-116 [8] = assay: Induction of apoptosis in human HCT-116 cells assessed as viable cells at 0.1 uM incubated for > 6 hrs by annexin V/PI staining based analysis (Rvb=90.04%); assay type: functional; conditions: read-out: Activity
[9] = biological target: Ephrin type-A receptor 1 (Homo sapiens) (UniProt P21709); assay: Inhibition of EPHA1 (unknown origin) at 1000 nM in the presence of ATP by Kinome scan method relative to control
[10] = biological target: Ribosomal protein S6 kinase beta-1 (Homo sapiens) (UniProt P23443); assay: Inhibition of RPS6KB1 (unknown origin) at 100 nM in the presence of ATP by Kinome scan method relative to control
[11] = biological target: Dual specificity protein kinase CLK3 (Homo sapiens) (UniProt P49761); assay: Inhibition of CLK3 (unknown origin) in human HCT-116 cells assessed as increase in CLK3 protein level at 0.5 to 0.1 uM incubated for 6 hrs by immunoblot analysis; assay type: cell-based; conditions: dose 0.5-0.1 µM; method in brief: as §1
Sequence of Dual specificity protein kinase CLK3 (Homo sapiens) (P49761 whole entry, looked up): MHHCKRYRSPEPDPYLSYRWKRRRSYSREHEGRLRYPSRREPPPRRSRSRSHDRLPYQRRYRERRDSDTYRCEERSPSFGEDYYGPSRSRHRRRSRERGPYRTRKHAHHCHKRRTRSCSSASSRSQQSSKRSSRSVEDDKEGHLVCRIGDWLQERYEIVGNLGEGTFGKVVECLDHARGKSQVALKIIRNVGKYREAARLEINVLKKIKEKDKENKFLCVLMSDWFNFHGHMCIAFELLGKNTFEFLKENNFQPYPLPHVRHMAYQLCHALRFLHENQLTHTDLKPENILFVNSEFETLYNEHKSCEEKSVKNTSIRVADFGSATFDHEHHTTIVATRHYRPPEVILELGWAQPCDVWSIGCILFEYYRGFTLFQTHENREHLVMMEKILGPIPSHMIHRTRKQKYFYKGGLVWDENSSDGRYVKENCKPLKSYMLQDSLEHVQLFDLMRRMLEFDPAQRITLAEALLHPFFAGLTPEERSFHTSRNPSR

[12] = biological target: Ephrin type-A receptor 2 (Homo sapiens) (UniProt P29317); assay: Inhibition of EPHA2 (unknown origin) at 100 nM in the presence of ATP by Kinome scan method relative to control
Sequence of Ephrin type-A receptor 2 (Homo sapiens) (P29317 whole entry): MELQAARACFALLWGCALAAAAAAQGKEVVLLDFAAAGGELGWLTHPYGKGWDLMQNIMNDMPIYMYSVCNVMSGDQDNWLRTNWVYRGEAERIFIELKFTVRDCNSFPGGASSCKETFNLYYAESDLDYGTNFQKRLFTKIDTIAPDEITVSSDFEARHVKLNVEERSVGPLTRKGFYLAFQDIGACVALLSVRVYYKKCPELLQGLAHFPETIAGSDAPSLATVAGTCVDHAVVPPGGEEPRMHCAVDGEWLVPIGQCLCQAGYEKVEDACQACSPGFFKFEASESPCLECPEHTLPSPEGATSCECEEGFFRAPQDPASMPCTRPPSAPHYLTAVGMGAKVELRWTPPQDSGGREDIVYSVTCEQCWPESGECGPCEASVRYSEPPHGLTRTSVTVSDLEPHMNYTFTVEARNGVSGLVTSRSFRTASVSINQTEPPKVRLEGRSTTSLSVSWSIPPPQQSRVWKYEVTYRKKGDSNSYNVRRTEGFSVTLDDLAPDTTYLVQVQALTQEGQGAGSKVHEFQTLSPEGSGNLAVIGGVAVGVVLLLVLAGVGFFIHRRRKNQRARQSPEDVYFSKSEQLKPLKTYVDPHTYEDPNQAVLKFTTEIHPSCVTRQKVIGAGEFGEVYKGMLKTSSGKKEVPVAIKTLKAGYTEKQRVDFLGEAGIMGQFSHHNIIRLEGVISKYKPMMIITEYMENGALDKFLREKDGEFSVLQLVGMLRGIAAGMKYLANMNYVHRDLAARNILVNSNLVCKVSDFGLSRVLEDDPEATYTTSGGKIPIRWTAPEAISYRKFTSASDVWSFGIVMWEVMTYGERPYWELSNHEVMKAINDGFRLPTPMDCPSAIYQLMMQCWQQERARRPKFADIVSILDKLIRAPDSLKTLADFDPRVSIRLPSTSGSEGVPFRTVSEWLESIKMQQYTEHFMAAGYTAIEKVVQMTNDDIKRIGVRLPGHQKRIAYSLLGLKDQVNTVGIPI

[13] = biological target: Focal adhesion kinase 1 (Homo sapiens) (UniProt Q05397); assay: Inhibition of PTK2 (unknown origin) at 1000 nM in the presence of ATP by Kinome scan method relative to control
[14] = biological target: Dual specificity tyrosine-phosphorylation-regulated kinase 3 (Homo sapiens) (UniProt O43781); assay: Inhibition of DYRK3 (unknown origin) at 123 nM in the presence of ATP by Kinome scan method relative to control; conditions: time > 6.0 hrs
Sequence of Dual specificity tyrosine-phosphorylation-regulated kinase 3 (Homo sapiens) (O43781 whole entry): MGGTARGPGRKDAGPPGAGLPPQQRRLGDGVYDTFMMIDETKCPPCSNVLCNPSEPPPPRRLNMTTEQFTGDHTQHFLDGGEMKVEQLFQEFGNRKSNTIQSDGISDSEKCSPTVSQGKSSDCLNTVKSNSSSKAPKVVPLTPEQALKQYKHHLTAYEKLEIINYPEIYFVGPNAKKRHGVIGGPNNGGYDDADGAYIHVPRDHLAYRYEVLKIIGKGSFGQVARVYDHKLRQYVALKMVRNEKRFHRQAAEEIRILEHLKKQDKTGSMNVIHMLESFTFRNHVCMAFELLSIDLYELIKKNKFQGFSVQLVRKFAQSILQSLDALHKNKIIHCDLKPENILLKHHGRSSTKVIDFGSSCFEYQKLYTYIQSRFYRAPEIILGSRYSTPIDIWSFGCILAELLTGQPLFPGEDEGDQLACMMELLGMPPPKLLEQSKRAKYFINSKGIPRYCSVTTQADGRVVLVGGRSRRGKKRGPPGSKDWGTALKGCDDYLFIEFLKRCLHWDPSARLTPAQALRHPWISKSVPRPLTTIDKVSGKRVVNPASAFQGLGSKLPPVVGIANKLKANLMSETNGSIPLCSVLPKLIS

[15] = biological target: Calcium/calmodulin-dependent protein kinase type 1 (Homo sapiens) (UniProt Q14012); assay: Inhibition of CAMK1 (unknown origin) at 100 nM in the presence of ATP by Kinome scan method relative to control
Sequence of Calcium/calmodulin-dependent protein kinase type 1 (Homo sapiens) (Q14012 whole entry, looked up): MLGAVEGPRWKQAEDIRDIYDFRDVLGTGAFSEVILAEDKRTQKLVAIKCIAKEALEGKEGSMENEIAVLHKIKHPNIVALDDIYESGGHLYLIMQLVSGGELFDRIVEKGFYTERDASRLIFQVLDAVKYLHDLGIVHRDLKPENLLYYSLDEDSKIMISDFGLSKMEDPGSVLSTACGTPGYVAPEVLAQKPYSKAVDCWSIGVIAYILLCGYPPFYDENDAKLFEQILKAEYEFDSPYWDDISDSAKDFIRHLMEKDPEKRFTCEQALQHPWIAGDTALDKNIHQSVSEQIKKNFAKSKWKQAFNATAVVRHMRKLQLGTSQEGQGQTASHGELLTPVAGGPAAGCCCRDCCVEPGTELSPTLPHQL

HCT-116 [16] = assay: Induction of cell cycle arrest in human HCT-116 cells assessed as S phase at 0.1 uM incubated for 6 hrs by flow cytometry analysis (Rvb=39.3%); assay type: functional
[17] = biological target: Cyclin-dependent kinase 5/CDK5 activator 1 (Homo sapiens) (UniProt Q00535+Q15078); assay: Inhibition of CDK5/p35 (unknown origin) at 100 nM in the presence of ATP by Kinome scan method relative to control; assay type: protein-complex assay
Sequence of Cyclin-dependent kinase 5/CDK5 activator 1 (Homo sapiens) (Q00535 whole entry): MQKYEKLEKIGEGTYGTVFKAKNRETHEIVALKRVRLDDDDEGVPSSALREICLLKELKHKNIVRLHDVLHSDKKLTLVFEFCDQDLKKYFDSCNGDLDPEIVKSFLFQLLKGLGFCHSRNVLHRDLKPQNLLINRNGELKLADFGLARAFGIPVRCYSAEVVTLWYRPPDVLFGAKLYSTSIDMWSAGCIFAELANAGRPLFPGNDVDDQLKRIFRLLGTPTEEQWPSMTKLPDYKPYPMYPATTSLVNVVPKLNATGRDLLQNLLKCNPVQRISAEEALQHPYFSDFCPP
Sequence of Cyclin-dependent kinase 5/CDK5 activator 1 (Homo sapiens) (Q15078 99-307 partner limits assumed): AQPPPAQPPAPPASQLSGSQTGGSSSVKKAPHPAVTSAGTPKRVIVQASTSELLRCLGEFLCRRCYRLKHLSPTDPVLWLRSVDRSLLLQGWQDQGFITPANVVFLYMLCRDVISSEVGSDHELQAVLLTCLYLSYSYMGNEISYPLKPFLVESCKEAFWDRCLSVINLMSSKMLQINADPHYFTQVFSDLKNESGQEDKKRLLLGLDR

[18] = biological target: Fibroblast growth factor receptor 1 (Homo sapiens) (UniProt P11362); assay: Inhibition of FGFR1 (unknown origin) at 100 nM in the presence of ATP by Kinome scan method relative to control
[19] = biological target: Dual specificity protein kinase CLK3 (Homo sapiens) (UniProt P49761); assay: Inhibition of CLK3 (unknown origin) at 1110 nM in the presence of ATP by Kinome scan method relative to control; conditions: time > 6.0 hrs
HCT-116 [20] = assay: Induction of cell cycle arrest in human HCT-116 cells assessed as G0/G1 phase at 0.5 uM incubated for 6 hrs by flow cytometry analysis (Rvb=35.0%); assay type: functional
[21] = biological target: Serine/threonine-protein kinase Nek2 (Homo sapiens) (UniProt P51955); assay: Inhibition of NEK2 (unknown origin) at 100 nM in the presence of ATP by Kinome scan method relative to control
Sequence of Serine/threonine-protein kinase Nek2 (Homo sapiens) (P51955 whole entry): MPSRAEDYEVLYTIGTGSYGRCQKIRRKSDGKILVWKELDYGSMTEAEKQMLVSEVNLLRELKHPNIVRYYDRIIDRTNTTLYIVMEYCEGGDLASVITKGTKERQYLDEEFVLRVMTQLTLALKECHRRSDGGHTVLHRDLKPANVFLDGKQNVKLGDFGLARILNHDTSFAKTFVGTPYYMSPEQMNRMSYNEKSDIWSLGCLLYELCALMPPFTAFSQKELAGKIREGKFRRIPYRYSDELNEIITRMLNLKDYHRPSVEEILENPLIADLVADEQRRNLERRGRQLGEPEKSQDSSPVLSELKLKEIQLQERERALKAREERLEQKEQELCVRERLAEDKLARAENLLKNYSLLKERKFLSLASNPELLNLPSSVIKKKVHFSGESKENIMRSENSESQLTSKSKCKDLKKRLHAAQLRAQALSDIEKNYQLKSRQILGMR

HCT-116 [22] = assay: Induction of cell cycle arrest in human HCT-116 cells assessed as sub G0/G1 phase at 10 uM incubated for 6 hrs by flow cytometry analysis (Rvb=1.6%); assay type: functional
[23] = biological target: Dual specificity protein kinase CLK2 (Homo sapiens, UniProt P49760); assay: Inhibition of N-terminal FLAG-tagged CLK2 in human HCT-116 cells assessed as increase in CLK2 protein level at 0.5 to 0.1 uM incubated for 6 hrs by immunoblot analysis; assay type: cell-based; conditions: dose 0.5-0.1 µM
[24] = biological target: SRSF protein kinase 1 (Homo sapiens) (UniProt Q96SB4); assay: Inhibition of SRPK1 (unknown origin) at 123 nM in the presence of ATP by Kinome scan method relative to control; conditions: time > 6.0 hrs
[25] = biological target: Ephrin type-B receptor 1 (Homo sapiens) (UniProt P54762); assay: Inhibition of EPHB1 (unknown origin) at 1000 nM in the presence of ATP by Kinome scan method relative to control
[26] = biological target: Dual specificity mitogen-activated protein kinase kinase 1 (Homo sapiens) (UniProt Q02750); assay: Inhibition of MAP2K1 (unknown origin) at 1000 nM in the presence of ATP by Kinome scan method relative to control
HCT-116 [27] = assay: Induction of cell cycle arrest in human HCT-116 cells assessed as G2/M phase at 1 uM incubated for 6 hrs by flow cytometry analysis (Rvb=25.8%); assay type: functional
[28] = biological target: Dual specificity protein kinase CLK1 (Homo sapiens) (UniProt P49759); assay: Inhibition of CLK1 (unknown origin) at 123 nM in the presence of ATP by Kinome scan method relative to control; conditions: time > 6.0 hrs

inhibition [2]: Dose-Dependent Effect | inhibition [3]: -7% | inhibition [4]: Active | inhibition [6]: 7% | inhibition [9]: -1% | inhibition [10]: 2% | inhibition [11]: Active | inhibition [12]: -4% | inhibition [13]: -7% | inhibition [14]: -2% | inhibition [15]: 7% | inhibition [17]: 2% | inhibition [18]: 4% | inhibition [19]: 89% | inhibition [21]: 12% | inhibition [23]: Active | inhibition [24]: -3% | inhibition [25]: 4% | inhibition [26]: 11% | inhibition [28]: 91%
SMILES: CN1CCN(C(=O)C(C)(C)c2ccc(C(=O)Nc3cn4cc(-c5ccncc5)ccc4n3)cc2)CC1 [T3-CLK]
Activity (HCT-116 [1]): 7.3% | Activity (HCT-116 [5]): 0.73% | Activity (HCT-116 [7]): 28.1% | viability at 0.1 µM (HCT-116 [8]): 87.8% | Activity (HCT-116 [16]): 45.5% | Activity (HCT-116 [20]): 18.4% | Activity (HCT-116 [22]): 1.7% | Activity (HCT-116 [27]): 34.6%
